Reference: ChEMBL document CHEMBL1932946, “Design, synthesis and anticonvulsant evaluation of novel N-(4-substituted phenyl)-2-[4-(substituted) benzylidene]-hydrazinecarbothio amides” (Eur J Med Chem, 2012)
Calls of active or inactive are those of the source.

Assays:
[1] = system: Mus musculus; assay: Anticonvulsant activity in albino CF-1 mouse assessed as protection against maximal electroshock-induced seizures at 300 mg/kg, ip after 2 hrs; assay type: functional, organism-based; parameters: dose 300 mg/kg
In short: (§1)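 Male CF-1 albino mice (18–25 g) dosed i.p. at 30, 100 and 300 mg/kg as suspension in 0.5% methyl cellulose. 60 Hz alternating current, 50 mA, delivered 0.2 s via corneal electrodes primed with 0.5% tetracaine HCl electrolyte. Protection = abolition of hind limb tonic extensor component. Value reported is the minimum dose active in half or more of mice.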

[2] = system: Mus musculus; assay: Neurotoxicity in albino CF-1 mouse assessed as minimum motor impairment at 300 mg/kg, ip after 0.5 hrs by rotarod test; assay type: toxicity, organism-based; parameters: dose 300 mg/kg, route intraperitoneal; details: in vivo
In short: (§2)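 Minimal motor impairment assessed in male CF-1 albino mice (18–25 g) at 0.5 and 4 h after i.p. doses of 30, 100 and 300 mg/kg, given in 0.5% methyl cellulose. Minimum dose toxic in half or more of mice recorded.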

[3] = system: Mus musculus; assay: Anticonvulsant activity in ip dosed albino CF-1 mouse assessed as protection against subcutaneous metrazol-induced seizures after 0.5 hrs; assay type: functional; details: albino CF-1, 0.5 h, read-out: MED
In short: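 Male CF-1 mice (18–25 g) were given compound i.p. at 30, 100 or 300 mg/kg, suspended in 0.5% methyl cellulose. Metrazol was injected subcutaneously into a loose skin fold at the neck midline, at the dose that induces convulsions in 97% of animals. Mice were isolated and watched for 30 min for absence of seizure. The value reported is the minimum dose active in half or more of mice.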

[4] = system: Mus musculus; assay: Neurotoxicity in albino CF-1 mouse assessed as minimum motor impairment at 300 mg/kg, ip after 4 hrs by rotarod test; assay type: toxicity, organism-based; parameters: dose 300 mg/kg, route intraperitoneal; details: in vivo; in short: as §2
[5] = system: Mus musculus; assay: Anticonvulsant activity in albino CF-1 mouse assessed as protection against maximal electroshock-induced seizures at 300 mg/kg, ip after 0.5 hrs; assay type: functional, organism-based; parameters: dose 300 mg/kg; in short: as §1
[6] = system: Mus musculus; assay: Anticonvulsant activity in albino CF-1 mouse assessed as protection against maximal electroshock-induced seizures at 300 mg/kg, ip after 4 hrs; assay type: functional, organism-based; parameters: dose 300 mg/kg; in short: as §1
[7] = system: Mus musculus; assay: Anticonvulsant activity in albino CF-1 mouse assessed as protection against subcutaneous metrazol-induced seizure at 300 mg/kg, ip after 4 hrs; assay type: functional, organism-based; parameters: dose 300 mg/kg
In short: (§3)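 Mice (male CF-1 albino, 18–25 g) pretreated i.p. with 30, 100 or 300 mg/kg in 0.5% methyl cellulose. Metrazol, at a dose convulsing 97% of animals, injected subcutaneously into the loose skin fold at the midline of the neck. Animals isolated and watched for 30 min for absence of seizure. Minimum dose active in half or more of mice recorded.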

[8] = system: Mus musculus; assay: Anticonvulsant activity in albino CF-1 mouse assessed as protection against 6 Hz psychomotor seizure at 100 mg/kg, ip after 2 hrs by minimal clonic seizure test; assay type: functional
In short: (§4)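 Male CF-1 albino mice (18–25 g) given compound i.p., suspended in 0.5% methyl cellulose, 100 mg/kg in screen. Four mice per time point challenged at 0.25, 0.5, 1.0, 2.0 and 4.0 h via corneal electrodes (32 mA, 3 s, 6 Hz). Protection = absence of psychomotor seizure (minimal clonic phase, automatistic behaviours). Scored as animals protected/tested.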

[9] = system: Mus musculus; assay: Anticonvulsant activity in albino CF-1 mouse assessed as protection against 6 Hz psychomotor seizure at 100 mg/kg, ip after 0.5 hrs by minimal clonic seizure test; assay type: functional; in short: as §4
[10] = Neuroprotective activity in hippocampal slice assessed as protection against NMDA-induced cell death using propidium iodide staining; assay type: functional, tissue-based; details: Hippocampus
In short: (§5)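 Qualitative primary screen on organotypic hippocampal slice cultures. Cell death induced by NMDA or kainic acid, with or without test compound. Propidium iodide present in all wells; PI fluorescence intensity taken as proportional to cell death.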

[11] = Neuroprotective activity in hippocampal slice assessed as protection against kainic acid-induced cell death using propidium iodide staining; assay type: functional, tissue-based; details: Hippocampus; in short: as §5
[12] = system: Mus musculus; assay: Anticonvulsant activity in albino CF-1 mouse assessed as protection against 6 Hz psychomotor seizure at 100 mg/kg, ip after 0.25 hrs by minimal clonic seizure test; assay type: functional; in short: as §4
[13] = system: Mus musculus; assay: Anticonvulsant activity in albino CF-1 mouse assessed as protection against 6 Hz psychomotor seizure at 100 mg/kg, ip after 4 hrs by minimal clonic seizure test; assay type: functional, organism-based; parameters: dose 100 mg/kg; in short: as §4
[14] = Octanol-phosphate buffer partition coefficient, log P of the compound at 5 mg after 24 hrs by UV spectroscopic analysis; assay type: physicochemical
In short: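 5 mg compound added to 10 mL octanol plus 10 mL phosphate buffer in a stoppered tube. Mixture shaken mechanically 24 h at room temperature, then left 6 h in a separating funnel to equilibrate.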

[15] = system: Mus musculus; assay: Anticonvulsant activity in albino CF-1 mouse assessed as protection against 6 Hz psychomotor seizure at 100 mg/kg, ip after 1 hr by minimal clonic seizure test; assay type: functional; in short: as §4
[16] = species: Mus musculus; assay: Protective index, ratio of TD50 for albino CF-1 mouse to ED50 for albino CF-1 mouse by 6 Hz psychomotor seizure test; assay type: functional
[17] = Neurotoxicity in ip dosed albino CF-1 mouse assessed as minimum motor impairment after 0.5 hrs by rotarod test; assay type: toxicity, organism-based; details: in vivo
[18] = system: Mus musculus; assay: Anticonvulsant activity in ip dosed albino CF-1 mouse assessed as protection against 6 Hz psychomotor seizure after 0.5 hrs by minimal clonic seizure test; assay type: functional; details: albino CF-1, ip; in short: as §4
[19] = system: Mus musculus; assay: Anticonvulsant activity in albino CF-1 mouse assessed as protection against subcutaneous metrazol-induced seizure at 300 mg/kg, ip after 0.5 hrs; assay type: functional, organism-based; parameters: dose 300 mg/kg; in short: as §3
[20] = system: Mus musculus; assay: Anticonvulsant activity in ip dosed albino CF-1 mouse assessed as protection against maximal electroshock-induced seizures after 4 hrs; assay type: functional; details: albino CF-1, ip, read-out: MED; in short: as §1
[21] = system: Mus musculus; assay: Anticonvulsant activity in ip dosed albino CF-1 mouse assessed as protection against maximal electroshock-induced seizures after 0.5 hrs; assay type: functional; details: albino CF-1, ip, read-out: MED
In short: (§6)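 Male CF-1 mice (18–25 g) received compound suspended in 0.5% methyl cellulose, i.p. at 30, 100 or 300 mg/kg. A 60 Hz alternating current (50 mA, 0.2 s) was delivered through corneal electrodes primed with 0.5% tetracaine HCl. Protection was defined as abolition of the hind limb tonic extensor component. The value reported is the minimum dose active in half or more of mice.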

[22] = system: Mus musculus; assay: Anticonvulsant activity in ip dosed albino CF-1 mouse assessed as protection against maximal electroshock-induced seizures after 2 hrs; assay type: functional; details: albino CF-1, ip, read-out: MED; in short: as §6

Row | Compound | logP at 24 h [14] | Activity [1] | Activity [2] | Activity [4] | Activity [5] | Activity [7] | Activity [8] | Activity [9] | Activity [10] | Activity [11] | Activity [12] | Activity [13] | Activity [15] | Activity ([9]; route intraperitoneal) [%] | Activity [19] | minimal effective dose [20] [mg/kg] | further results
1 | CCCC(CCC)C(=O)[O-].[Na+] [VALPROATE SODIUM] |  | inactive | Non-toxic | Non-toxic | inactive | inactive |  |  |  |  |  |  |  |  |  |  | minimal effective dose [3]: 300 mg/kg; Activity [6]: inactive
2 | Fc1ccc(NC(=S)N/N=C/c2ccc(Oc3ccc(Cl)cc3)cc2)cc1 | 5.78 |  | Non-toxic | Non-toxic |  |  | Active |  | inactive | inactive |  | Active | Active | 100 |  |  | Ratio TD50/ED50 [16]: >2.5; Activity ([12]; route intraperitoneal): 75%; TD50 at 0.5 h [17]: > 500 mg/kg; ED50 [18]: > 200 mg/kg
3 | O=C1NC(=O)C(c2ccccc2)(c2ccccc2)N1 [PHENYTOIN] |  |  |  |  |  | inactive |  |  |  |  |  |  |  |  | inactive | 30 | minimal effective dose [21]: 30 mg/kg; minimal effective dose [22]: 30 mg/kg

Further lines, with some results ahead:

Row | logP at 24 h [14] | Compound | Activity [1] | Activity [2] | Activity [4] | Activity [5] | Activity [7] | Activity [8] | Activity [9] | Activity [10] | Activity [11] | Activity [12] | Activity [13] | Activity [15] | Activity ([9]; route intraperitoneal) [%] | Activity [19] | minimal effective dose [20] [mg/kg] | further results
4 | 6.38 | S=C(N/N=C/c1ccc(Oc2ccccc2)cc1)Nc1ccc(Br)cc1 |  | Non-toxic | Non-toxic |  |  | inactive | Active | inactive | inactive | inactive | inactive | inactive |  |  |  | 
5 | 6.53 | S=C(N/N=C/c1ccc(Oc2ccc(Br)cc2)cc1)Nc1ccc(Br)cc1 | inactive | Non-toxic | Non-toxic | inactive | inactive | inactive |  |  |  | inactive | inactive | inactive | 75 | inactive | 300 | 
6 | 5.82 | Fc1ccc(Oc2ccc(/C=N/NC(=S)Nc3ccc(Br)cc3)cc2)cc1 |  | Non-toxic | Non-toxic |  |  | Active | Active |  |  | inactive | inactive | Active |  |  |  | 
